# Assay results published in ChEMBL document CHEMBL4190393, “Specific Stereoisomeric Conformations Determine the Drug Potency of Cladosporin Scaffold against Malarial Parasite” (J Med Chem, 2018).
# Columns and labels:
# [1] = target: Lysine--tRNA ligase (Plasmodium falciparum (isolate 3D7)) (UniProt Q8IDJ8); experiment: Binding affinity to Plasmodium falciparum KRS expressed in Escherichia coli BL21 by thermal shift assay
# In short: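 Protein thermal shift assay with PfKRS at 2 μM in the presence of L-lysine. Binding is reported as the shift in melting temperature (ΔTm, °C) of the enzyme when the compound is added.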
# [2] = target: T1, Lysine--tRNA ligase (Homo sapiens, UniProt Q15046); experiment: Binding affinity to human KRS expressed in Escherichia coli BL21 by thermal shift assay
# In short: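 Protein thermal shift assay with Hs-KRS at 4 μM in the presence of L-lysine; binding read out as the shift in melting temperature (ΔTm, °C) produced by each ligand.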
# Target sequence in this assay (Q15046 2-597 limits assumed): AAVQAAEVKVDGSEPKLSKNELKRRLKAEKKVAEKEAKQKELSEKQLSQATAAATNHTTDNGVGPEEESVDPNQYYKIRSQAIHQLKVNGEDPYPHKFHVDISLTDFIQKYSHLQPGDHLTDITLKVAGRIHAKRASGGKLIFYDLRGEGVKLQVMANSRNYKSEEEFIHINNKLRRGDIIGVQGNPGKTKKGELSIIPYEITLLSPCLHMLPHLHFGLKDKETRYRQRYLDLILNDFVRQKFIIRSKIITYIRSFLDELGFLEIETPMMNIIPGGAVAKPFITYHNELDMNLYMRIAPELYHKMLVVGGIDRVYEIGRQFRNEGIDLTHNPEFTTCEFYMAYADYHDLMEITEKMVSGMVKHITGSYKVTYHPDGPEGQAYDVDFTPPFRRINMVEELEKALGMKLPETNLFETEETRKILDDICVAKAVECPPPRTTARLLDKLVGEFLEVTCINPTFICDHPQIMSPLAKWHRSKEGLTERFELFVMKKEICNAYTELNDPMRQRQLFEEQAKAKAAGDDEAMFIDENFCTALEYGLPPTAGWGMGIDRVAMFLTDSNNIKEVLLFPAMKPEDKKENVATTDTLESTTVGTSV
# [3] = target: Lysine--tRNA ligase (Plasmodium falciparum (isolate 3D7), UniProt Q8IDJ8); experiment: Inhibition of Plasmodium falciparum KRS expressed in Escherichia coli BL21 using tRNA(Lys) as substrate after 45 mins in presence of L-lysine by AMP-GLO assay
# [4] = target: T1, Lysine--tRNA ligase; experiment: Inhibition of human KRS expressed in Escherichia coli BL21 using tRNA(Lys) as substrate after 1 hr in presence of L-lysine by AMP-GLO assay
# Target sequence in this assay (Q15046 whole entry): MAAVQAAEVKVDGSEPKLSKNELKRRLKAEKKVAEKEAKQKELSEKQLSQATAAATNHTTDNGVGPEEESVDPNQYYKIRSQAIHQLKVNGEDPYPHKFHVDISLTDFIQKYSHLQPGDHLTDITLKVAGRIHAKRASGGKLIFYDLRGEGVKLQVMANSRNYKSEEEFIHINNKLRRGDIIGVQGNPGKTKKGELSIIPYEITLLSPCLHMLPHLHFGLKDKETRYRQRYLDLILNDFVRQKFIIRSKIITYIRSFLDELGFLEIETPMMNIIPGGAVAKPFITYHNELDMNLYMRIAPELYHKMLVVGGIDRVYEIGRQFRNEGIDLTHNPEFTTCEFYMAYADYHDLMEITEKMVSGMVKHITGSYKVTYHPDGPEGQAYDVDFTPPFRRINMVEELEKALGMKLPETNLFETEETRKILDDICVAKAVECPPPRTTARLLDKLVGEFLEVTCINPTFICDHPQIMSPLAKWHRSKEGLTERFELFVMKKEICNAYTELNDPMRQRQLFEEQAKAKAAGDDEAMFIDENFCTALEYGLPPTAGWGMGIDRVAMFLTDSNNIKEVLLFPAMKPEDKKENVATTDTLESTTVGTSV
# [5] = tested on: Plasmodium falciparum; experiment: Antiparasitic activity against Plasmodium falciparum 3D7 infected in human erythrocytes after 48 hrs by SYBR green-1 staining based assay; assay type: functional, organism-based; details: 3D7, 48 h
# [6] = Selectivity ratio of IC50 for human KRS to IC50 for Plasmodium falciparum KRS
# Chain of Lysine--tRNA ligase (Plasmodium falciparum (isolate 3D7), UniProt Q8IDJ8) (Q8IDJ8 whole entry): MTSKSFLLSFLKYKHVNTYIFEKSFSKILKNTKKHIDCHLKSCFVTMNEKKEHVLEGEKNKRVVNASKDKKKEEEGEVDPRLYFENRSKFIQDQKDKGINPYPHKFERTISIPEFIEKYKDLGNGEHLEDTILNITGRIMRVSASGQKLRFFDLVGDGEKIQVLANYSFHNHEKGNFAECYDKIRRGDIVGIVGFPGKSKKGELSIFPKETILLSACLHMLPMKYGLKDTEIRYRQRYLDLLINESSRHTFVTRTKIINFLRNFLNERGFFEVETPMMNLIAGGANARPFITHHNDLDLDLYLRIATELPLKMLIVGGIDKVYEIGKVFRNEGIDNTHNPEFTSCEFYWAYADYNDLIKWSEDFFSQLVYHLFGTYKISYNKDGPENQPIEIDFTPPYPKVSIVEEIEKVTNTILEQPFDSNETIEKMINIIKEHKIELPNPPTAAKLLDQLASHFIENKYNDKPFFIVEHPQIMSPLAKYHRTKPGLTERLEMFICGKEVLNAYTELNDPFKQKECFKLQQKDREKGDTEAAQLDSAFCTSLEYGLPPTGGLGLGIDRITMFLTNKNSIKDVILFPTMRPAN
# Chain of Lysine--tRNA ligase (Plasmodium falciparum (isolate 3D7)) (Q8IDJ8 1-583): as the sequence (Q8IDJ8 whole entry) above
Structure (SMILES),ΔTm [1] [°C],ΔTm [2] [°C],IC50 [3] [µM],IC50 [4] [µM],EC50 [5] [µM],Ratio IC50 [6]
C[C@H]1CCC[C@H](C[C@H]2Cc3cc(O)cc(O)c3C(=O)O2)O1 [CLADOSPORIN],17.3,1.3,0.12,105,0.04,840
C[C@@H]1CCC[C@@H](C[C@@H]2Cc3cc(O)cc(O)c3C(=O)O2)O1,7.9,-0.9,50,> 100,> 2,
C[C@H]1CCC[C@@H](C[C@H]2Cc3cc(O)cc(O)c3C(=O)O2)O1,15.6,0.1,5.8,> 100,1.1,
C[C@H]1CCC[C@H](C[C@@H]2Cc3cc(O)cc(O)c3C(=O)O2)O1,14.3,0.5,4.64,> 100,1.6,
C[C@@H]1CCC[C@@H](C[C@H]2Cc3cc(O)cc(O)c3C(=O)O2)O1,13.5,1.1,7.25,> 100,1.15,
C[C@@H]1CCC[C@H](C[C@H]2Cc3cc(O)cc(O)c3C(=O)O2)O1,16.2,1,0.29,> 100,0.27,
C[C@H]1CCC[C@@H](C[C@@H]2Cc3cc(O)cc(O)c3C(=O)O2)O1,11.4,1.1,29,> 100,> 2,
C[C@@H]1CCC[C@H](C[C@@H]2Cc3cc(O)cc(O)c3C(=O)O2)O1,11.8,0.3,21.3,> 100,> 2,
